Mot1-301 SUMO: blocks SUMOylation pathway, rescuing yeast Mot1-301 growth. 320,000 tested, 1% active. growth rescue, % at 18.8 µM. S. cerevisiae Mot1-301 growth rescue, ATP luminescence, 38.5C; percent above DMSO median, 100 means doubled;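 active = every valid replicate shows activation above 250% relative to neutral control wells; inactive = the rest, any valid replicate at or below 250%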;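 also: OY570 slx delta 5 strain wells were the positive control but not used for scaling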
Ecoli rRNA inh: inhibitors of bacterial rRNA selective over humanized ribosomes | E. coli WT GFP vs humanized-ribosome RFP mutants, fluorescence, 24 h; stronger effect = lower value; DMSO median 0, no signal -100 | GFP signal change (wild-type ribosome), % (concentration not given with the values) | 350,000 tested, 1.6% active | AID 720706;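 active = significant combined selectivity score with lowered wild-type GFP, culture density cut under 30%, mutant RFP and density less affected; inactive = any of these conditions unmet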
PglD inh: PglD (C. jejuni) enzyme inhibition. purified PglD enzyme, DTNB colorimetric CoA detection. inhibition, % at 12.5 µM. AID 602405. 360,000 tested, 0.098% active; in the data active = inhibition above about 16%, passing the limit was not always enough
CR mimetic SO: lowers age-related superoxide in aged yeast cells; 330,000 tested, 0.18% active; S. cerevisiae aged cells, superoxide DHE fluorescence; stronger effect = lower value; superoxide response (% of plate mean), % at 10 µM;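 active = superoxide response under a set limit, about three screen SD below normal, cut at about 65% in these data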;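 also: yeast aged for seven days with compound at 30 °C before DHE staining; 100% = average MFI of all compound-treated wells on the plate with controls excluded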
Cneo AK release: causes C. neoformans cell lysis. adenylate kinase release luminescence, 4 h; normalised: neutral wells 0, clomiphene wells 100. lysis activity, % at 15 µM. 360,000 tested, 0.2% active;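 active = mean lysis activity across replicates of at least 80%, whatever share of replicates individually reach that level; inactive = mean lysis activity below 80%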
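Material – log-phase Cryptococcus neoformans yeast cells · Input – 5 × 10^6 yeast cells/mL · Medium – fresh YPD growth medium · Doses – single compound concentration per well · Timing – static 4 h at 37 °C with compound, 1 h detection · Detection – adenylate kinase release luminescence · Read-out – signal increase indicating cell lysis · Control set – Clomiphene as positive lysis control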
* = called active by the depositor; · = no result given; ! = a repeat was not active. An excerpt weighted towards active compounds, which were near 2.2% of everything screened.

SMILES	Mot1-301 SUMO	Ecoli rRNA inh	PglD inh	CR mimetic SO	Cneo AK release
CO[C@@H]1CN(C)C(=O)c2ccc(NC(=O)c3nc4ccccc4s3)cc2OC[C@@H](C)N(Cc2cncnc2)C[C@@H]1C	·	-13.0	·	·	·
CCC(=O)N[C@H]1C=C[C@@H](CC(=O)OC)O[C@@H]1CO	·	3.2	0.0	·	88.2*
O=C(c1ccc2c(c1)CCN2S(=O)(=O)c1ccccc1)N1CCN(c2ccccc2F)CC1	·	-22.5*	-5.8	95.8	-0.7
CN1CCN(C(=S)Nc2cccc(S(=O)(=O)N(C)C)c2)CC1	30.4	20.7	·	107.0	·
O=C(N[C@H]1CC[C@@H](CCn2cc(-c3ccccc3)nn2)O[C@@H]1CO)c1cnccn1	·	2.7	3.2	·	92.9*
COc1ccc(CN(CC(O)COCc2ccccc2)S(=O)(=O)c2ccccc2Br)cc1OC (stereo not given)	·	-20.8*	1.2	116.1	3.5
C[C@@H]1CN([C@@H](C)CO)C(=O)c2cc(NC(=O)C3CCCCC3)ccc2O[C@H]1CN(C)Cc1ccncc1	·	-0.3	0.9	·	4.6
C[C@H](O)C#Cc1ccc2c(c1)O[C@H](CN(C)Cc1ccncc1)[C@H](C)CN([C@H](C)CO)S2(=O)=O	·	-2.5	1.2	·	95.3*
COc1ccccc1C#Cc1ccc2c(c1)[C@@H]1[C@@H](CCN1C(=O)CN1CCOCC1)[C@H](CO)N2	·	-2.4	·	·	·
COc1ccccc1CNC(=O)C[C@H]1CC[C@H]2[C@@H](COc3ccc(NC(C)=O)cc3C(=O)N2C)O1	·	1.8	-0.4	·	-1.4
Cc1ccnc(Nc2nc(-c3ccc(F)cc3)cs2)c1	21.8	-36.4*	4.5	107.7	-12.5
Cc1ccccc1NC(=S)NCCc1c[nH]c2ccccc12	8.1	-24.1*	·	95.3	·
CCOC(=O)c1sc(N=NC2=C(O)CCCC2=O)c(C(=O)OCC)c1C	·	-26.4*	-1.7	92.4	1.1
CC(C)c1onc(C(=O)NCc2cccs2)c1[N+](=O)[O-]	-6.3	6.4	·	125.3	·
COc1cc(/C=C2\SC(=S)N(CC(=O)O)C2=O)ccc1OS(=O)(=O)c1ccc(C)cc1	194.0	-17.8*	-7.5	129.8	-1.0
CN(CC(=O)NC(=O)NCc1ccccc1)Cc1cccc(Cl)c1Cl	-10.5	-37.6*	-0.8	110.7	-3.1
CC(C)(C)C1CCC2(CC1)NC(=S)N(c1ccccc1)N2 (stereo not given)	302.0*	·	-2.7	102.2	-0.9
Cc1cc(C(=O)Nc2cccc3c2O[C@H](CN(C)C(=O)Nc2ccc4c(c2)OCO4)[C@H](C)CN([C@@H](C)CO)C3=O)n(C)n1	·	-2.2	2.2	·	51.9
CCC(=O)N1[C@H](CN(C)C(C)=O)[C@H](c2ccc(C3=CCCC3)cc2)[C@@H]1CO	·	-0.7	·	·	·
COC(=O)COc1ccccc1/C=C1/NC(=O)NC1=O	-3.9	·	3.0	112.4	-3.3
C[C@@H]1CN([C@@H](C)CO)C(=O)c2cccc(NC(=O)c3ccncc3)c2O[C@@H]1CN(C)Cc1ccc(-c2ccccc2)cc1	13.5	-19.1*!	-4.6	97.0	6.8
C[C@@H]1CN([C@@H](C)CO)C(=O)c2cc(NC(=O)C3CC3)ccc2O[C@@H]1CN(C)C(=O)Nc1ccc(C(F)(F)F)cc1	·	-60.0	-0.7	·	4.8
COc1cc(NC(=O)COC(=O)/C=C/c2ccc(O)c(OC)c2)cc(OC)c1	-11.3	-28.9*	·	106.2	·
Nc1ccccc1O	28.3	·	0.3	102.8	-1.5
CCC(=O)N1C[C@@H](C)[C@@H](OC)CN(C)C(=O)c2ccc(NC(=O)NC(C)C)cc2OC[C@@H]1C	·	-2.0	-2.3	·	-0.1
SMILES	Mot1-301 SUMO	Ecoli rRNA inh	PglD inh	CR mimetic SO	Cneo AK release
CC(=O)c1cccc(NC(=O)c2ccc(N(C)S(=O)(=O)c3ccc(C)cc3)cc2)c1	16.4	-24.5*	0.8	99.9	-1.8
C[C@@H]1CN([C@@H](C)CO)S(=O)(=O)c2ccc(-c3ccccc3)cc2O[C@@H]1CN(C)C	·	-0.4	·	·	·
Cc1cc(C(=O)Nc2cccc3c2O[C@H](CN(C)S(=O)(=O)c2c(C)noc2C)[C@H](C)CN([C@H](C)CO)C3=O)n(C)n1	·	-1.3	-10.9	·	-2.3
Cc1ccc(S(=O)(=O)NNC(=O)Nc2ccc([N+](=O)[O-])cc2)c(C)c1	-4.3	-22.6*	-5.2	106.9	-2.3
CCNC(=O)C[C@@H]1CC[C@H]2[C@@H](COc3ccc(NC(=O)Nc4cccc(F)c4)cc3C(=O)N2C)O1	·	-2.4	4.9	·	0.5
O=C(N/N=C/c1ccccc1C(=O)O)c1cccc(S(=O)(=O)Nc2cc(Cl)ccc2Cl)c1	115.1	-18.6*	-2.3	96.6	-3.7
C[C@H]1CCCCO[C@H](CN(C)C(=O)CCCN(C)C)[C@@H](C)CN([C@@H](C)CO)C(=O)c2cc(NC(=O)CCC(F)(F)F)ccc2O1	·	0.1	-1.8	·	44.8
CCCC#Cc1ccc2c(c1)[C@H]1[C@H](CCN1C(=O)C1CC1)[C@H](CO)N2	·	2.3	·	·	·
C[C@H](CO)N1C[C@H](C)[C@H](CN(C)C)OCCCC[C@H](C)Oc2ccc(NS(=O)(=O)c3ccc(F)cc3)cc2C1=O	·	-2.9	2.8	·	4.7
Cc1ccc(C(=O)N2c3ccccc3NC(=O)C2C)cc1 (stereo not given)	5.9	6.3	·	122.1	·
COc1cccc([C@@H]2CC=C(C(=O)O)[C@H](c3cccc(Cl)c3)N2S(=O)(=O)c2ccc(C)cc2)c1	-11.7	-32.4*	0.9	96.3	-4.7
CC1(C(=O)NS(=O)(=O)c2ccc3c(c2)CCO3)CCN1C(=O)Cc1ccc(-c2ccccc2)cc1 (stereo not given)	·	-6.0	0.1	·	-0.3
O=S(=O)(Nc1cccc2ccccc12)c1cccc2nonc12	24.3	-27.4*	0.4	100.6	0.2
O=C(NNC(=O)c1cccc(S(=O)(=O)N2CCc3ccccc32)c1)c1ccccc1	·	-25.5*	·	·	·
O=C(Nc1ccc(NC(=O)c2cccs2)c(Cl)c1)c1ccco1	14.9	-27.1*	·	119.5	·
CNC(=O)C(=O)Nc1ccc2c(c1)N(S(=O)(=O)c1cccs1)CCC2	-13.5	-1.7	5.7	88.4	-0.1
C=CCN(C(=O)c1csnn1)C(C(=O)NC1CCCC1)c1c(F)cccc1Cl (stereo not given)	-5.7	-20.9*	1.5	110.0	2.3
Cc1cccc(C)c1NC(=O)CN(C)C(=O)c1ccc2c(=O)n3c(nc2c1)CCC3	5.3	13.3	-0.2	65.4*	-0.7
CCOC(=O)Cn1nnc(-c2ccc([N+](=O)[O-])cc2)n1	1.1	7.5	·	104.3	·
CCOC(=O)C1=C(N)Oc2cc(O)ccc2C1c1ccc([N+](=O)[O-])cc1 (stereo not given)	14.2	-44.5*	·	105.3	·
Cn1cc(CNC(=O)c2cc(COc3ccc4c(c3)CCCC4)on2)cn1	-5.6	-32.5*	0.7	101.4	-2.1
CC(C)C[C@@H]1COCc2cn(nn2)CC[C@H](Cc2ccc(-c3ccccc3)cc2)C(=O)N1	·	-4.4	·	·	·
CN(C)CCN(Cc1ccco1)C(=O)c1cc2c(Cl)nc3ccccc3c2s1	4.4	-33.4*	·	96.7	·
O=C(c1ccccc1)C(CN1CCCCC1)c1ccccc1 (stereo not given)	·	-0.1	3.9	·	3.7
C[C@H]1CN([C@@H](C)CO)C(=O)Cc2cc(NC(=O)C3CCCCC3)ccc2O[C@@H]1CN(C)C(=O)Nc1ccc(C(F)(F)F)cc1	·	-4.1	3.6	·	-4.7
COc1cc(/C=C/C(=O)c2ccc([N+](=O)[O-])o2)ccc1O	120.6	-23.6*	1.6	104.0	-4.4
C[C@H](CO)N1C[C@H](C)[C@@H](CN(C)S(=O)(=O)c2ccccc2)Oc2ccc(NC(=O)CCCN(C)C)cc2CC1=O	·	1.6	0.6	·	-3.5

Bioassay records deposited in PubChem by several laboratories.
